Laboratory results published in ChEMBL document CHEMBL1123027, “Synthesis and biological activity of 5-thiobredinin and certain related 5-substituted imidazole-4-carboxamide ribonucleosides” (J Med Chem, 1985).

Tests used:
[1] = tested on: Human alphaherpesvirus 2; test: In vitro antiviral activity was tested against herpes simplex type 2 (HSV-2); assay type: functional; conditions: read-out: ED50 (the source's name)
Method in brief: (§1)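 Vero cell monolayers, grown 24 h at 37 °C in 5% CO2 to confluency, were infected with HSV-2 (strain 333) at 100 TCID50 per well. After 30-min adsorption at 37 °C, compound was added in seven 0.5-log steps, final 5 × 10⁻⁶ to 5 × 10⁻³ M, in duplicate wells. After 72 h at 37 °C, the ED50 was taken as 50% inhibition of viral CPE versus untreated controls.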

[2] = tested on: Mus musculus; test: The maximum tolerated dose was evaluated in mice and expressed in terms of mg/kg of body weight; assay type: functional
[3] = tested on: Human respirovirus 3; test: In vitro antiviral activity was tested against parainfluenza type 3 (para3) virus; assay type: functional, para influenza virus; conditions: read-out: ED50 (the source's name)
[4] = tested on: Rift Valley fever virus; test: In vitro antiviral activity was tested against rift valley fever virus(RVF) virus; assay type: functional; conditions: read-out: ED50 (the source's name)
[5] = tested on: Rift Valley fever virus; test: (§2) Therapeutic index against Rift valley fever virus.; assay type: organism-based; conditions: in vivo, read-out: Therapeutic index
[6] = tested on: Vero; test: Maximum tolerated concentration (MTC) was evaluated in vero cells.; assay type: functional, Chlorocebus sabaeus
Method in brief: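 Confluent, uninfected Vero monolayers were given compound in seven 0.5-log steps, final 5 × 10⁻⁶ to 5 × 10⁻³ M, one well per concentration, for 72 h at 37 °C in 5% CO2. Wells were checked by microscope for changes in morphology or monolayer density (lysis, rounding, detachment). The MTC is the lowest concentration giving visible cytotoxicity.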

[7] = tested on: Venezuelan equine encephalitis virus; test: In vitro antiviral activity was tested against venezuelan equine encephalomyelitis (VEE) virus; assay type: functional; conditions: read-out: ED50 (the source's name)
[8] = tested on: Vaccinia virus; test: In vitro antiviral activity was tested against vaccinia virus(VV); assay type: functional; conditions: Orthopoxvirus vaccinia; read-out: ED50 (the source's name)
[9] = tested on: Human alphaherpesvirus 2; test: In vitro antiviral activity was tested against herpes simplex virus type 2 (HSV-2); assay type: functional; conditions: read-out: ED50 (the source's name); method in brief: as §1
[10] = tested on: Mus musculus; test: The maximum tolerated dose was evaluated in mice expressed in terms of mg/kg of body weight; assay type: functional
[11] = tested on: Human respirovirus 3; test: In vitro antiviral activity was tested against parainfluenza virus type 3 (para3) virus; assay type: functional, para influenza virus; conditions: read-out: ED50 (the source's name)
[12] = tested on: Vaccinia virus; test: In vitro antiviral activity was tested against vaccinia virus(VV) virus; assay type: functional; conditions: Orthopoxvirus vaccinia; read-out: ED50 (the source's name)
[13] = tested on: Human alphaherpesvirus 2; test: In vitro antiviral activity was tested against herpes simplex type 2 (HSV-2) virus; assay type: functional; conditions: read-out: ED50 (the source's name)
[14] = tested on: Mus musculus; test: The maximum tolerated dose was evaluated in mice and is expressed as mg/kg of body weight; assay type: functional
[15] = tested on: Venezuelan equine encephalomyelitis virus (VEE); test: Therapeutic index against Venezuelan equine encephalomyelitis virus (VEE); conditions: Venezuelan equine encephalitis virus; read-out: Therapeutic index
[16] = tested on: Human respirovirus 3; test: In vitro against parainfluenza type 3 (para3) virus; assay type: functional, para influenza virus; conditions: read-out: ED50 (the source's name)
[17] = tested on: Venezuelan equine encephalomyelitis virus (VEE); test: Therapeutic index against Venezuelan equine encephalomyelitis virus.; assay type: organism-based; conditions: venezuelan equine encephalitis virus, in vivo; read-out: Therapeutic index
[18] = tested on: Mus musculus; test: The maximum tolerated dose was evaluated in mice (mg/kg of body weight).; assay type: functional
[19] = tested on: Rift Valley fever virus; test: as §2; conditions: read-out: Therapeutic index

| SMILES | EC50 [1] | MTC [2] | EC50 [3] | EC50 [4] | selectivity ratio [5] | MTC [6] | EC50 [7] | EC50 [8] | EC50 [9] | MTC [10] | EC50 [11] | EC50 [12] | EC50 [13] | MTC [14] | selectivity ratio [15] | EC50 [16] | selectivity ratio [17] | MTC [18] | selectivity ratio [19] |
| --- | --- | --- | --- | --- | --- | --- | --- | --- | --- | --- | --- | --- | --- | --- | --- | --- | --- | --- | --- |
| NC(=O)c1ncn(C2O[C@H](CO)[C@@H](O)[C@H]2O)c1S (stereo partly drawn) | > 5 mM | >110 mg/kg | 5 mM | > 2 mM | 1.1 | >5 mM | > 2 mM | 3.8 mM | – | – | – | – | – | – | – | – | – | – | – |
| CCSc1c(C(N)=O)ncn1C1O[C@H](CO)[C@@H](O)[C@H]1O (stereo partly drawn) | – | – | – | > 2 mM | 1.4 | >5 mM | > 2 mM | – | > 5 mM | >121 mg/kg | > 5 mM | 2600 µM | – | – | – | – | – | – | – |
| CCS(=O)(=O)c1c(C(N)=O)ncn1C1O[C@H](CO)[C@@H](O)[C@H]1O (stereo partly drawn) | > 5 mM | >134 mg/kg | > 5 mM | > 2 mM | 1.21 | >5 mM | > 2 mM | 3.5 mM | – | – | – | – | – | – | – | – | – | – | – |
| Cc1c(C(N)=O)ncn1C1O[C@H](CO)[C@@H](O)[C@H]1O (stereo partly drawn) | – | – | 0.5 mM | 1.8 mM | – | 1.6 mM | – | – | – | – | – | 1400 µM | 4 mM | – | – | – | – | – | – |
| NC(=O)c1ncn(C2O[C@H](CO)[C@@H](O)[C@H]2O)c1SCc1ccccc1 (stereo partly drawn) | > 5 mM | >146 mg/kg | 4.4 mM | 1 mM | 1.9 | >5 mM | 1 mM | – | – | – | – | 230 µM | – | – | – | – | – | – | – |
| CSc1c(C(N)=O)ncn1C1O[C@H](CO)[C@@H](O)[C@H]1O (stereo partly drawn) | – | – | 0.73 mM | 1.8 mM | 1.2 | 1.6 mM | > 1.7 mM | – | 4.1 mM | – | – | 280 µM | – | >100 mg/kg | 0.9 | – | – | – | – |
| CS(=O)(=O)c1c(C(N)=O)ncn1C1O[C@H](CO)[C@@H](O)[C@H]1O (stereo partly drawn) | – | >400 mg/kg | – | 0.0087 mM | 2.8 | >5 mM | 0.65 mM | > 5 mM | – | – | – | – | 5 mM | – | – | > 5 mM | 1.4 | – | – |
| NC(=O)c1ncn([C@@H]2O[C@H](CO)[C@@H](O)[C@H]2O)n1 [RIBAVIRIN] | – | – | – | – | – | – | – | – | – | – | – | – | – | – | – | – | 1.5 | >100 mg/kg | 4 |
